System: MS2 coat protein
Experiment: apparent Kd, MS2 coat protein; higher = weaker binding; RNA-MaP array; FMN 200 µM where present
Procedure, shortened: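 Green signal was scaled to red-channel RNA signal and control-cluster median Fmax, and the apparent Kd was taken as the median of filtered per-cluster binding-curve fits. The binding series used SNAP-549-labelled MS2 coat protein from 0.7 or 1.5 nM, doubling to 3 µM, on designs transcribed by stalled E. coli RNA polymerase on Illumina sequencing-chip clusters. Each series ran without and then with constant ligand in 100 mM Tris-HCl pH 7.5, 80 mM KCl, 4 mM MgCl2, BSA, DTT, yeast tRNA and Tween-20.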

[1] = designed as: OFF switch for flavin mononucleotide, no ligand
[2] = ligand present: flavin mononucleotide, designed as: OFF switch for flavin mononucleotide
[3] = designed as: ON switch for flavin mononucleotide, no ligand
[4] = ligand present: flavin mononucleotide, designed as: ON switch for flavin mononucleotide

Sequence | apparent Kd [1] [nM] | apparent Kd [2] [nM] | apparent Kd [3] [nM] | apparent Kd [4] [nM]
CGAAGAAAGUAGAAGGCAGUCUUAAAAUAGGACUGAGGAUAUACAUGAGGAUCACCCAUGUACUCCUUUAAUAUCUUUGAAAUA | 5.5 | 5.25 | – | –
GUGGAGGGUUGAGGAUAUUGAAUACAUAUGUUUAACAUGAGGAUCACCCAUGUGGGUUGCGGUAUCGAGAAGGUAAAUUGCUGG | – | – | 97.2 | 109
GGAGCACACAUUUACAUGAGGAUCACCCAUGUCAAAAGACAUGAGGAUAUGGAUCCGAAAAGGAUCCAGAAGGCAUGGUGCUCC | – | – | 106 | 8.38
GCGAGUAAAGCAGGAUAUCUAAUAUCACGGAAACAUGAGGAUCACCCAUGUAGAGAAGGGCUAAGUCAUACAAUUCGAACUCGC | 14.1 | 10.5 | – | –
CGUUGAUGAGGAUAUCGAUGUUAGUACAUGAGGAUCACCCAUGUUAUCCAAGUGUCGUUUCGAGAAGGUAUUGGAC | 216 | 348 | – | –
GGACGUCACAUUAACAUGAGGAUCACCCAUGUCAAAAGACAUGAGGAUAUGGAUCCUAAUUGGAUCCAGAAGGCAUGGACGUCC | – | – | 664 | 33.4
CUCAGACAUGAGGAUCACCCAUGUUAGGAUAUAUAAAAGAGCGGCAGAGCGCUCUUCCAUAGAAGGAGCAGUGU | 27.2 | 27.7 | – | –
GCUGACGAUGUAGGAUAUCAGUAUAAUAAAUACUGAGAAGGACAUGAGGAUCACCCAUGUAACUCACGUCAGCAGAGGAAACUC | 17.6 | 20.4 | – | –
GGCGAUCAGGCUAACAUGAGGAUCACCCAUGUGGACUCAUGGUAGGAUAUGCUGUACUUUGUACAGCAGAAGGGCCGGAGAGCC | – | – | 46.1 | 187
AAAAGUUAAGGAUAUACAGGGAGCCGCGGCGACUCGCCGCAACAUGAGGAUCACCCAUGUAGAAGGUAGCCAAA | 27.6 | 62.8 | – | –
UUACCCUCAGUAAGGAUAUCUUUAUCUGCUGAUAUAGAGAAGGUACAUGAGGAUCACCCAUGUGCGAUUGGGCU | 116 | 282 | – | –
UUUUAUUGCAAGGAUAUGCAAAUUAUUAUUAAUGCAGAAGGUGCUACAUGAGGAUCACCCAUGUUUCUGGGUUU | 98.2 | 308 | – | –
GUGUAGGGAGGAUAUACAUGAGGAUCACCCAUGUGAAUAAGAUAGAAUAAGAUAAAGUGUAGAAGGUCUAGUGU | 66 | 51.9 | – | –
ACGUCUUAGUAGAAGGGACUUCGGCUGGUAAGCAUCAUCUCCUUCUCACAUGAGGAUCACCCAUGUCAGGAUAUACUAAGAGUC | 7.24 | 7.35 | – | –
AGACUGAAGCAAGGAUAUUGUAAGGUUAUUGUACAAGAAGGUGCUGUUUAUGUCUCUUAACAUGAGGAUCACCCAUGUUUUGAA | – | – | 19.7 | 19.1
UCGAGCAGGGAAUGGUCGCUGAAGUAGGAUAUCCGCGUGGCCGUCCACAUGAGGAUCACCCAUGUGGAGAAGGGCUACAGCGAA | 6.07 | 6.58 | – | –
CUGGUUGUCGAGGAUAUGCACCAGCUCACUGACGCAGAAGGCGACACAUGAGGAUCACCCAUGUCAGUUCGCGU | 16.9 | 18.9 | – | –
GGCAUACAUGAGGAUCACCCAUGUAACCUGCACUAAGGAUAUGGCGUGGCCCAUGGCUACCCAGAAGGUAGAUAAA | – | – | 136 | 195
UUGAAUUAAAAGGAUAUGGGAGUCGAUAGACACCCAGAAGGUUUAACAUGAGGAUCACCCAUGUGUCCUAUCAA | 23.1 | 31.4 | – | –
CGCUACAGCCAGAAGGACAUGAGGAUCACCCAUGUAGGAUAUGGGAGACGCAGUCCAGUGUAGAGAAACUACGCUACUGUAGCG | – | – | 504 | 216
AACAGCUCGUCAGGAUAUACAAUACUGCUUCGGCAGUAUGAUAAGAUAACAUGAGGAUCACCCAUGUAGAAGGGACGAGCUGAA | 6.23 | 7.47 | – | –
CCAGACGUUGUAGGAUAUCUGAAAGGAAGUGUAAGAGAAGGAUAGUGUCUGUAAAACAUGAGGAUCACCCAUGUGGGCGCAUCC | 19.6 | 61.9 | – | –
UUCAGACAUGAGGAUCACCCAUGUGAGGAUAUGAUGCGAUCGUCGAAAGACGAUAGCAUCAGAAGGCACAAAUG | 103 | 156 | – | –
AGCCUACAUGAGGAUCACCCAUGUCAGGAUAUCUCGCGGCGCGUCAAGUUCACGCCGCAGAGAAGGGACUCGGG | 47.9 | 47.3 | – | –
GUAGCAUACAGAGGAUAUUCAAAACCGGAAACGGACAUGAGGAUCACCCAUGUGGCGAAAGCCUGGGAGAAGGCUGAAUGCUAC | – | – | 28.6 | 14.2
GUCCGUAGACAGAAGGUGACAUGAGGAUCACCCAUGUUAGUUGAGGUAUCAGCGAUCUGCGUGAUUGAGGAUAUGUCUACGGGC | 7.9 | 8.22 | – | –
CCUCCAUCAUGAGGAUAUGGCACCUUAUUGGUGCCAGAAGGCAUGUCUCUUGACAUGAGGAUCACCCAUGUAAUAAAUUGGAGG | – | – | 1150 | 109

Source: the EternaBench riboswitch data
